Test results from publication PMC9722545 (Structure (London, England : 1993), 2022).

How the values were obtained:
[1] = test system: CDK2 and CDK1; conditions: no cyclins present; ref Wood et al., 2019; cited from earlier work
[2] = test system: other CDKs; conditions: ref Lin et al., 2019, cited from earlier work
[3] = target: CDK2-cyclin A Gly11Glu (G11E) (Homo sapiens, UniProt P24941, G11E); assay: ITC binding of OTS964 to CDK2 Gly11Glu-cyclin A
[4] = target: CDK2-cyclin A Ala144Gly (A144G) (Homo sapiens, UniProt P24941, A144G); assay: ITC binding of OTS964 to CDK2 Ala144Gly-cyclin A
[5] = target: CDK2 Ala144Gly (A144G) (Homo sapiens, UniProt P24941, A144G); assay: ITC binding of OTS964 to CDK2 Ala144Gly
Outline: (§1)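 Human CDK2 (res. 1–298, wild-type or point mutant) is expressed as a GST-PreScission fusion with yeast CAK1 in E. coli BL21(DE3), then tag-cleaved and gel-filtered, with no cyclin. ITC at 25°C in 25 mM HEPES pH 7.5, 250 mM NaCl, 1 mM DTT, 2.0% DMSO: 2250 μM test compound into 150 μM kinase, 38×1 μL injections 180 s apart.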

[6] = target: CDK11 Wild-type (CDK11B residues 72–380) (Homo sapiens, UniProt P21127); assay: ITC binding of OTS964 to CDK11 wild-type
[7] = target: CDK2-cyclin A Phe80Met (F80M) (Homo sapiens, UniProt P24941, F80M); assay: ITC binding of OTS964 to CDK2 Phe80Met-cyclin A
[8] = target: CDK11 Gly223Ala (G223A) (Homo sapiens, UniProt P21127, G579A); assay: ITC binding of OTS964 to CDK11 Gly223Ala
[9] = target: CDK11 Met160Phe (M160F) (Homo sapiens, UniProt P21127, M516F); assay: ITC binding of OTS964 to CDK11 Met160Phe
[10] = target: CDK2 Phe80Met (F80M) (Homo sapiens, UniProt P24941, F80M); assay: ITC binding of OTS964 to CDK2 Phe80Met
Outline: as §1

[11] = target: CDK11 Glu89Gly (E89G) (Homo sapiens, UniProt P21127, E445G); assay: ITC binding of OTS964 to CDK11 Glu89Gly
[12] = target: CDK2 Wild-type (Homo sapiens, UniProt P24941); assay: ITC binding of OTS964 to CDK2 wild-type
Outline: as §1

[13] = test system: CDK7; conditions: KINOMEscan panel of CDKs; ref Lin et al., 2019; cited from earlier work
[14] = target: CDK2 Gly11Glu (G11E) (Homo sapiens, UniProt P24941, G11E); assay: ITC binding of OTS964 to CDK2 Gly11Glu
Outline: as §1

[15] = target: CDK2-cyclin A Wild-type (Homo sapiens, UniProt P24941); assay: ITC binding of OTS964 to CDK2-cyclin A wild-type; conditions: for Kd: mean ± SD
[16] = test system: tumor cell lines harbouring FBXW7−/− mutations; conditions: FBXW7−/− versus FBXW7 wild-type tumor cell lines; ref O’Brien et al. (2022); cited from earlier work
[17] = target: CDK11 Gly223Ser (Homo sapiens, UniProt P21127, G579S); assay: ITC binding of OTS964 to CDK11 Gly223Ser
[18] = target: CDK11 G223A/E89G/M160F (Homo sapiens, UniProt P21127, E445G/G579A/M516F); assay: ITC binding of OTS964 to CDK11 triple mutant
[19] = ITC, CDK2 Gly11Glu with cyclin A
[20] = ITC, CDK2 Ala144Gly with cyclin A
[21] = ITC, CDK2 Phe80Met with cyclin A
[22] = ITC, CDK2 wild-type with cyclin A

Sequence of CDK11 G223A/E89G/M160F (P21127 428-736 E445G/M516F/G579A): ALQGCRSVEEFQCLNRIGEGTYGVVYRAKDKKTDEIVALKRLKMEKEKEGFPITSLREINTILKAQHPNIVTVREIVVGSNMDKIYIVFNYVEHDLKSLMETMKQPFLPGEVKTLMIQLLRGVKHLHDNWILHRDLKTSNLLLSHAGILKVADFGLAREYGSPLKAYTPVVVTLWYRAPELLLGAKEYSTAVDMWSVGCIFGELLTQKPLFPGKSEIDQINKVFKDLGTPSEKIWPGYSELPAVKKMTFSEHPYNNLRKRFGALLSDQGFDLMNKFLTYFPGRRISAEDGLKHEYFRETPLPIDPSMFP
Sequence of CDK11 Glu89Gly (E89G) (P21127 428-736 E445G): as the sequence (P21127 428-736 E445G/M516F/G579A) above, with F89M, A152G counted along it
Sequence of CDK11 Gly223Ser (P21127 428-736 G579S): as the sequence (P21127 428-736 E445G/M516F/G579A) above, with G18E, F89M, A152S counted along it
Sequence of CDK11 Wild-type (CDK11B residues 72–380) (P21127 428-736): as the sequence (P21127 428-736 E445G/M516F/G579A) above, with G18E, F89M, A152G counted along it
Sequence of CDK11 Met160Phe (M160F) (P21127 428-736 M516F): as the sequence (P21127 428-736 E445G/M516F/G579A) above, with G18E, A152G counted along it
Sequence of CDK11 Gly223Ala (G223A) (P21127 428-736 G579A): as the sequence (P21127 428-736 E445G/M516F/G579A) above, with G18E, F89M counted along it

Q: With Cc1ncc(-c2ccnc(Nc3ccc(S(C)(=O)=O)cc3)n2)n1C(C)C [AZD5438] as the compound, how does the “difference in affinity between CDK2 and CDK1” value [1] read?
A: Its value is ~ 170 X.

Q: Which results are given for Cc1cc(O)c(-c2ccc(C(C)CN(C)C)cc2)c2c1[nH]c(=O)c1sccc12 (stereo not drawn) [OTS964]?
A: binding to other CDKs tested ([2]; KINOMEscan panel of CDKs): no apparent binding; Kd ([2]; other CDKs): > 3000 nM; higher affinity for CDK11 than other CDKs [2]: at least 75 fold; Kd [3]: 621 ± 16 nM; N (sites) ([3]; ITC, 25°C, CDK2 Gly11Glu with cyclin A): 1.16 sites; ΔH [3, 19]: -7.13 ± 0.21 kcal/mol; ΔS [3, 19]: 4.48 ± 0.76 cal/mol/K; ΔG ([3]; ITC, CDK2 Gly11Glu with cyclin A, ΔG = ΔH − TΔS): -8.47 ± 0.02 kcal/mol; Kd [4]: 3030 ± 150 nM; N (sites) ([4]; ITC, 25°C, CDK2 Ala144Gly with cyclin A): 1.04 sites; ΔH [4, 20]: -6.92 ± 0.01 kcal/mol; ΔS [4, 20]: 2.04 ± 0.11 cal/mol/K; ΔG ([4]; ITC, CDK2 Ala144Gly with cyclin A, ΔG = ΔH − TΔS): -7.53 ± 0.03 kcal/mol; Kd [5]: 16000 ± 4600 nM; N (sites) ([5]; ITC, 25°C, CDK2 Ala144Gly, no cyclin): 0.554 sites; ΔH ([5]; ITC, CDK2 Ala144Gly, no cyclin): -10.6 ± 1.2 kcal/mol; ΔS ([5]; ITC, CDK2 Ala144Gly, no cyclin): −13.4 ± 4.5 cal/mol/K; ΔG ([5]; ITC, CDK2 Ala144Gly, no cyclin, ΔG = ΔH − TΔS): -6.56 ± 0.17 kcal/mol; Kd [6]: 65.4 ± 18 nM; Kd [7]: 4980 ± 440 nM; N (sites) ([7]; ITC, 25°C, CDK2 Phe80Met with cyclin A): 1.28 sites; ΔH [7, 21]: -9.69 ± 0.08 kcal/mol; ΔS [7, 21]: −8.23 ± 0.44 cal/mol/K; ΔG ([7]; ITC, CDK2 Phe80Met with cyclin A, ΔG = ΔH − TΔS): -7.24 ± 0.05 kcal/mol; Kd [8]: 31.7 ± 13.8 nM; Kd [9]: 556 ± 26 nM; Kd [10]: 32400 ± 1900 nM; N (sites) ([10]; ITC, 25°C, CDK2 Phe80Met, no cyclin): 0.804 sites; ΔS ([10]; ITC, CDK2 Phe80Met, no cyclin): −19.1 ± 1.1 cal/mol/K; ΔG ([10]; ITC, CDK2 Phe80Met, no cyclin, ΔG = ΔH − TΔS): 17.5 ± 0.6 kcal/mol; Kd [11]: 50.9 ± 3.3 nM; Kd [12]: 16300 ± 1700 nM; weaker binding than monomeric CDK11 ([12]; ITC KD, CDK2 without cyclin vs monomeric CDK11): ~ 250 fold; N (sites) ([12]; ITC, 25°C, CDK2 wild-type, no cyclin): 0.704 sites; ΔH ([12]; ITC, CDK2 wild-type, no cyclin): -9.12 ± 0.60 kcal/mol; ΔS ([12]; ITC, CDK2 wild-type, no cyclin): −8.66 ± 1.80 cal/mol/K; ΔG ([12]; ITC, CDK2 wild-type, no cyclin, ΔG = ΔH − TΔS): -6.54 ± 0.06 kcal/mol; more potent against CDK11 than against CDK7 [13]: 10 X; Kd [14]: 6820 ± 530 nM; N (sites) ([14]; ITC, 25°C, CDK2 Gly11Glu, no cyclin): 0.866 sites; ΔH ([14]; ITC, CDK2 Gly11Glu, no cyclin): -9.45 ± 0.32 kcal/mol; ΔS ([14]; ITC, CDK2 Gly11Glu, no cyclin): −8.05 ± 1.23 cal/mol/K; ΔG ([14]; ITC, CDK2 Gly11Glu, no cyclin, ΔG = ΔH − TΔS): -7.05 ± 0.05 kcal/mol; enhancement of binding of CDK2 to OTS964 in the presence versus absence of cyclin A ([15]; ITC KD): 7 fold; N (sites) ([15]; ITC, 25°C, CDK2 wild-type with cyclin A): 1.00 sites; ΔH [15, 22]: -8.64 ± 1.06 kcal/mol; ΔS [15, 22]: −2.64 ± 2.99 cal/mol/K; ΔG ([15]; ITC, CDK2 wild-type with cyclin A, ΔG = ΔH − TΔS): -7.85 ± 0.18 kcal/mol; Kd ([15]; ITC, 25°C, CDK2 wild-type with cyclin A, n=2): 1820 ± 500 nM; Kd ([15]; ITC, CDK2 in the presence of cyclin A): 1800 ± 500 nM; sensitivity to OTS964 treatment [16]: more sensitive; Kd [17]: 853 ± 56 nM; Kd [18]: 320 ± 66 nM
